From ChEMBL document CHEMBL1156702, “Synthesis and molecular modelling of unsaturated exomethylene pyranonucleoside analogues with antitumor and antiviral activities” (Eur J Med Chem, 2008) come the findings set out here.

The CC50 is the concentration at which the toxic effect on the cells reaches its halfway point. Low values mean greater toxicity to the cells, high ones lower toxicity to the cells.

A short description of series [1]: Cytotoxicity against human Caco-2 cells after 72 hrs. It counts as cell-based. A digest of the protocol:
(§1)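 Cells kept in DMEM with 5% foetal calf serum, L-glutamine, penicillin/streptomycin at 37 °C, 5% CO2. Seeded cells exposed to 3-fold serial dilutions (starting 0.5 mg/mL; DMSO stock, final DMSO <0.1%) for 72 h at 37 °C. Treated wells (n=2) compared with controls (n=24). CC50 taken from concentration-effect curve.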

Series [2] is described as follows: Ratio of CC50 for human Caco-2 cells to IC50 for rotavirus RF assessed by inhibition of infectivity following virus attachment.
Series [3] in a line: Cytotoxicity against human H4 cells after 72 hrs. It counts as cell-based. A digest of the protocol: as §1

In series [1], `Cc1cn([C@H]2C[C@H](N=[N+]=[N-])[C@@H](CO)O2)c(=O)[nH]c1=O` [ZIDOVUDINE] registered a CC50 at 72 h of 56.1 µM. Also, the “Ratio CC50/IC50” value in series [2] is 2.5. In turn, `C=C1C=C[C@@H](n2ccc(=O)[nH]c2=O)O[C@@H]1COC(c1ccccc1)(c1ccccc1)c1ccccc1` gave a CC50 at 72 h in series [3] of 1040 µM. Same read-out and setting: with `C=C1[C@@H](CO)O[C@H](n2ccc(=O)[nH]c2=O)[C@@H](O)[C@H]1O` the figure was 1850 µM.

`C=C1C=C[C@@H](n2ccc(=O)[nH]c2=O)O[C@@H]1CO` came in with a CC50 at 72 h in series [3] of 2120 µM. On the same count and under the same terms, with `O=C1C=C[C@@H](n2ccc(=O)[nH]c2=O)O[C@@H]1CO` the figure was 2100 µM.
